Experimental data collected from several papers.
Compare with care: the assays were run in different laboratories. pEC50, pIC50: −log10 of the molar value.
Observed: cell growth or viability

| SMILES | cell line | assay | setting | endpoint | result |
| --- | --- | --- | --- | --- | --- |
| CC(C)C[C@H](NC(=O)[C@H](Cc1ccccc1)NC(=O)c1cnccn1)B(O)O | HepG2 | ATP luminescence | 48 h | pEC50 | 11.15 |
| O=C(Nc1ccc(Cl)cc1)Nc1ccc(-c2cn(Cc3ccc(Cl)cc3)nn2)cc1 | Huh-7 | CCK-8 | 50 µM, 72 h | viability | 72.8% |
| O=[N+]([O-])c1ccc(O)c(C=NNc2ccc(Br)cc2)c1 | HEK-293T | MTT | 24 h | pIC50 | 4.79 |
| C=C(NC(=O)C(=C)NC(=O)c1csc(C2=N[C@@H]3c4csc(n4)[C@H]4NC(=O)c5csc(n5)[C@H]([C@](C)(O)[C@@H](C)O)NC(=O)[C@H]5CSC(=N5)/C(=C/C)NC(=O)[C@H]([C@@H](C)O)NC(=O)c5csc(n5)[C@]3(CC2)NC(=O)[C@H](C)NC(=O)C(=C)NC(=O)[C@H](C)NC(=O)[C@H]([C@@H](C)CC)N[C@@H]2C=Cc3c([C@H](C)O)cc(nc3[C@H]2O)C(=O)O[C@@H]4C)n1)C(N)=O | NCI-H2009 |  |  | pEC50 | 5.82 |
| O=C(Nc1ccc(Cl)cc1)Nc1ccc(-c2cn(Cc3ccc(Br)cc3)nn2)cc1 | Huh-7 | CCK-8 | 50 µM, 72 h | viability | 65% |
| COc1ccc(NC(=O)NCc2cn(Cc3ccccc3C)nn2)cc1 | Huh-7 | CCK-8 | 50 µM, 48 h | viability | 84.2% |
| O=[N+]([O-])c1cc(Br)c(O)c(C=NNc2ccc(Cl)cc2)c1 | HEK-293T | MTT | 24 h | pIC50 | 4.77 |
| COc1ccc(NC(=O)Nc2cccc(-c3cn(Cc4ccc(Br)cc4)nn3)c2)cc1 | Huh-7 | CCK-8 | 50 µM, 72 h | viability | 10.7% |
| COc1cc(NC(=O)c2cnn(-c3ccc([N+](=O)[O-])cc3)c2C(F)(F)F)cc(OC)c1 | LX-2 | MTS | 50 µM, 72 h | inhibition | 14.1% |
| O=C(Nc1ccc(Cl)cc1)Nc1ccc(-c2cn(Cc3cccc(Cl)c3)nn2)cc1 | Huh-7 | CCK-8 | 50 µM, 48 h | viability | 86.7% |
| COc1cc(NC(=O)c2cnn(-c3ccc([N+](=O)[O-])cc3)c2C(F)(F)F)cc(OC)c1OC | LX-2 | MTS | 50 µM, 72 h | inhibition | 11% |
| COc1ccc(NC(=O)Nc2ccc(-c3cn(Cc4ccc(C)cc4)nn3)cc2)cc1 | Huh-7 | CCK-8 | 50 µM, 48 h | viability | 77.3% |
